Measurements as given in ChEMBL document CHEMBL4680231, “A glutathione-responsive photosensitizer with fluorescence resonance energy transfer characteristics for imaging-guided targeting photodynamic therapy” (Eur J Med Chem, 2020).
The source made the active and inactive calls. No cut-off for these calls is given here.

Columns and labels:
HeLa [1] = test: Cytotoxicity against human HeLa cells assessed as reduction cell viability preincubated for 24 hrs in dark condition followed by irradiated with 20 mW cm^-2 light by MTT assay; format: functional, cell-based
Procedure, shortened: (§1)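 MTT assay. About 6000 cells per well were seeded and left overnight at 37 °C, 5% CO2. Compound was added at a range of concentrations in DMEM (1% DMSO, 0.05% Tween 80) for 24 h in the dark, then the medium was replaced. Irradiated wells received a 670 nm LED at 20 mW·cm⁻² for 2 min (2.4 J·cm⁻²); dark wells were not irradiated. Cells were incubated overnight, then MTT for 4 h, DMSO added, OD read at 490 nm. Three independent experiments, each in sextuplicate. IC50 is the concentration killing 50% of cells.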

[2] = Photoactivity of compound in DMF assessed as singlet oxygen generation at 10 uM irradiated with 20 mW cm^-2 light by DMA based fluorescence assay; format: functional
[3] = Prodrug activation in human A549 cells assessed as increase in fluorescence at 10 uM after 8 hrs by confocal laser scanning microscopic method; format: cell-based; details: a549, 8 h
Procedure, shortened: (§2)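 Cells (10^5 per confocal dish) were seeded in DMEM overnight at 37 °C, 5% CO2. They were pretreated with 5 mM GSH in DMEM, or medium alone, for 2 h, then washed. Compound at 10 μM was added for 8 h. Intracellular fluorescence was read by confocal microscopy (excitation 633 nm) or by flow cytometry under the same conditions.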

[4] = Prodrug activation in mouse H22 cells assessed as increase in fluorescence at 10 uM after 8 hrs by confocal laser scanning microscopic method; format: cell-based; details: h22, 8 h; procedure, shortened: as §2
[5] = Prodrug activation in HELF cells assessed as increase in fluorescence at 10 uM after 8 hrs by confocal laser scanning microscopic method; format: cell-based; details: human, primary lung fibroblast; procedure, shortened: as §2
[6] = Prodrug activation in mouse H22 cells assessed as increase in fluorescence at 10 uM after 8 hrs in presence of GSH by confocal laser scanning microscopic method; format: cell-based; details: h22, 8 h; procedure, shortened: as §2
[7] = Prodrug activation in HELF cells assessed as increase in fluorescence at 10 uM after 8 hrs in presence of GSH by confocal laser scanning microscopic method; format: cell-based; details: human, primary lung fibroblast; procedure, shortened: as §2
[8] = Prodrug activation in human A549 cells assessed as increase in fluorescence at 10 uM after 8 hrs by flow cytometric analysis; format: cell-based; details: a549, 8 h; procedure, shortened: as §2
[9] = Prodrug activation in human HeLa cells assessed as increase in fluorescence at 10 uM after 8 hrs in presence of GSH by flow cytometric analysis; format: cell-based; procedure, shortened: as §2
[10] = Prodrug activation in human A549 cells assessed as increase in fluorescence at 10 uM after 8 hrs in presence of GSH by flow cytometric analysis; format: cell-based; details: a549, 8 h; procedure, shortened: as §2
[11] = Prodrug activation in HELF cells assessed as increase in fluorescence at 10 uM after 8 hrs in presence of GSH by flow cytometric analysis; format: cell-based; details: human, primary lung fibroblast; procedure, shortened: as §2
A549 [12] = test: Induction of ROS generation in human A549 cells at 10 uM incubated for 12 hrs irradiated with 20 mW cm^-2 light in presence of GSH by DCFH-DA staining based confocal laser scanning microscopic method; format: functional, cell-based
Procedure, shortened: (§3)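 Cells were seeded in confocal dishes overnight. Pretreatment was GSH 5 mM in DMEM for 2 h, or vitamin C 100 μM for 1 h, before compound at 10 μM for 12 h. DCFH-DA was added for 1 h, then 5 PBS washes and transfer to serum-free, phenol red-free DMEM. Cells were irradiated at 670 nm, 20 mW·cm⁻², for 3 min. Confocal imaging used λex 488 nm for DCF and 633 nm for the photosensitizer.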

HeLa [13] = test: Induction of ROS generation in human HeLa cells at 10 uM incubated for 12 hrs irradiated with 20 mW cm^-2 light in presence of GSH by DCFH-DA staining based confocal laser scanning microscopic method; format: functional, cell-based; procedure, shortened: as §3
A549 [14] = test: Induction of ROS generation in human A549 cells at 10 uM incubated for 12 hrs irradiated with 20 mW cm^-2 light in presence of vitamin C by DCFH-DA staining based confocal laser scanning microscopic method; format: functional, cell-based; procedure, shortened: as §3
HeLa [15] = test: Induction of ROS generation in human HeLa cells at 10 uM incubated for 12 hrs irradiated with 20 mW cm^-2 light in presence of vitamin C by DCFH-DA staining based confocal laser scanning microscopic method; format: functional, cell-based; procedure, shortened: as §3
Primary lung fibroblast = test: Induction of ROS generation in human HELF cells at 10 uM incubated for 12 hrs irradiated with 20 mW cm^-2 light in presence of vitamin C by DCFH-DA staining based confocal laser scanning microscopic method; format: functional, cell-based; procedure, shortened: as §3
A549 [16] = test: Cytotoxicity against human A549 cells assessed as reduction cell viability up to 10 uM after 24 hrs in dark condition by MTT assay; format: cell-based; details: a549, 24 h; procedure, shortened: as §1
HeLa [17] = test: Cytotoxicity against human HeLa cells assessed as reduction cell viability up to 10 uM after 24 hrs in dark condition by MTT assay; format: cell-based; procedure, shortened: as §1
H22 [18] = test: Cytotoxicity against mouse H22 cells assessed as reduction cell viability up to 10 uM after 24 hrs in dark condition by MTT assay; format: cell-based; details: h22, 24 h; procedure, shortened: as §1
[19] = Cytotoxicity against human HELF cells assessed as reduction cell viability up to 10 uM after 24 hrs in dark condition by MTT assay; format: cell-based; details: primary lung fibroblast; procedure, shortened: as §1
[20] = Drug uptake in tumour of Kunming mouse implanted with H22 cells at 2 mg/kg, iv and measured up to 24 hrs by FMT assay; format: ADME, organism-based, Neoplasm; details: in vivo
Procedure, shortened: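 Mice carried subcutaneous back tumours from H22 cells (10^7 cells/mL, 100 μL), used at about 50 mm³. They received a single tail-vein injection of 2 mg/kg (200 μL), with saline as control, 3 mice per group. Whole-body fluorescence molecular tomography was taken at 0, 2, 6, 12 and 24 h. At 24 h, tumour, heart, liver, spleen, lung and kidney were imaged ex vivo.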

H22 [21] = test: (§4) Photodynamic antitumor activity against mouse H22 cells implanted in Kunming mouse assessed as reduction in tumour volume at 2 mg/kg, iv administered at […] post-implantation followed by irradiated with 100 mW/cm2 […] and measured up to 15 days; format: functional, organism-based; details: time 15.0 day
Procedure, shortened: (§5)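 Mice carried subcutaneous H22 tumours of about 50 mm³ and were randomised into 5 groups of 5. They received saline or compound at 2 mg/kg (100 μL) i.v. on days 1, 4 and 7. Light groups were irradiated at 670 nm, 100 mW/cm², 12 h after each dose. Tumour volume and body weight were recorded daily for 15 days. Tumours were then excised and weighed, fixed in 4% paraformaldehyde, paraffin-embedded and H&E stained. Apoptotic and necrotic areas were scored microscopically.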

H22 [22] = test: Photodynamic antitumor activity against mouse H22 cells implanted in Kunming mouse assessed as reduction in tumour size at 2 mg/kg, iv administered at […] post-implantation followed by irradiated with 100 mW/cm2 […] and measured up to 15 days; format: functional, organism-based; details: time 15.0 day; procedure, shortened: as §5
H22 [23] = test: as §4, with “increase in necrotic cells” for “reduction”, “tumour” for “tumour volume”, “days by H and E staining based microscopic method” for “days”; format: functional, organism-based; details: time 15.0 day; procedure, shortened: as §5
[24] = Photoactivity of compound in PBS with 0.05% Tween 80 assessed as singlet oxygen generation at 10 uM irradiated with 20 mW cm^-2 light in presence on GSH by DMA based fluorescence assay

SMILES | Drug metabolism [2] | Drug metabolism [3] | Drug metabolism [4] | Drug metabolism [5] | Drug metabolism [6] | Drug metabolism [7] | Drug metabolism [8] | Drug metabolism [9] | Drug metabolism [10] | Drug metabolism [11] | Activity (A549 [12]) | Activity (HeLa [13]) | Activity (A549 [14]) | Activity (HeLa [15]) | Activity (Primary lung fibroblast) | Activity (A549 [16]) | Activity (HeLa [17]) | Activity (H22 [18]) | Activity [19] | Drug uptake [20] | also measured
COCCOCCOCCOc1ccc(/C=C/C2=[N+]3C(=C(c4ccc(OCc5cn(CCCCCCn6cc(COc7ccc(C8=C9C(C)=CC(/C=C/c%10ccc(N(C)C)cc%10)=[N+]9[B-](F)(F)n9c(/C=C/c%10ccc(N(C)C)cc%10)cc(C)c98)cc7)nn6)nn5)cc4)c4c(C)c(I)c(/C=C/c5ccc(OCCOCCOCCOC)cc5)n4[B-]3(F)F)C(C)=C2I)cc1 | Metabolite not detected | Metabolite_Notdetected | Metabolite_Notdetected | Metabolite_Notdetected | Metabolite_Notdetected | Metabolite_Notdetected | Metabolite_Notdetected | Metabolite_Notdetected | Metabolite_Notdetected | Metabolite_Notdetected | inactive | inactive | inactive | inactive | inactive | Non-Toxic | Non-Toxic | Non-Toxic | Non-Toxic | Active | Activity (HeLa [1]): inactive; Activity (H22 [21]): Active; Activity (H22 [22]): Active; Activity (H22 [23]): Active; Drug metabolism [24]: Metabolite not detected
COCCOCCOCCOc1ccc(/C=C/C2=[N+]3C(=C(c4ccc(OCc5cn(CCSSCCn6cc(COc7ccc(C8=C9C(C)=CC(/C=C/c%10ccc(N(C)C)cc%10)=[N+]9[B-](F)(F)n9c(/C=C/c%10ccc(N(C)C)cc%10)cc(C)c98)cc7)nn6)nn5)cc4)c4c(C)c(I)c(/C=C/c5ccc(OCCOCCOCCOC)cc5)n4[B-]3(F)F)C(C)=C2I)cc1 | Metabolite not detected | Metabolite_Detected | Metabolite_Detected | Metabolite_Notdetected | Metabolite_Detected | Metabolite_Detected | Metabolite_Detected | Metabolite_Detected | Metabolite_Detected | Metabolite_Detected | Active | Active | inactive | inactive | inactive | Non-Toxic | Non-Toxic | Non-Toxic | Non-Toxic | Active | IC50 (HeLa [1]; light or radiation study): 0.67 µM; Activity (H22 [21]): Active; Activity (H22 [22]): Active; Activity (H22 [23]): Active; Drug metabolism [24]: Metabolite detected
